This is an account of results in ChEMBL document CHEMBL2429794, “Tuning the antibacterial activity of amphiphilic neamine derivatives and comparison to paromamine homologues” (J Med Chem, 2013).

Values after ≈ are worked out from the molar mass of the structure shown.

The test system of experiment [1] is Staphylococcus aureus. Kind of experiment: Antibacterial activity against Staphylococcus aureus expressing aminoglycoside-[…] after 24 hrs by geometric microdilution method. The experiment is classed as functional. In a few lines: (§1)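 Broth cultures were incubated in plates at 37 °C, and growth was read as absorbance at 650 nm after 1, 4, 7 and 24 h. Ampicillin (16 mg/L) was the positive control and DMSO the negative control. Each MIC (μg/mL) is the average of at least three determinations.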
(In general: Dilution methods test growth across graded concentrations, often in twofold steps.)

In experiment [2] the test system is Pseudomonas aeruginosa. Briefly: Antibacterial activity against Pseudomonas aeruginosa ATCC 27853 after 24 hrs by geometric microdilution method. The experiment is classed as functional. The note with it: ATCC 27853, 24 h.
In experiment [3] the test system is Escherichia coli. Briefly: microbe, parasite or virus in culture. The note with it: ATCC 25922, 24 h.
Experiment [4] has as its system Staphylococcus aureus. Kind of experiment: Antibacterial activity against vancomycin-resistant Staphylococcus aureus VRS2 after 24 hrs by geometric microdilution method. The experiment is classed as functional. The note with it: VRS2, 24 h. In a few lines:
as §1

Experiment [5] relates to Pseudomonas aeruginosa. Kind of experiment: Antibacterial activity against Pseudomonas aeruginosa PA22 (PT629) expressing MexXY after 24 hrs by geometric microdilution method. The experiment is classed as functional.
Experiment [6] concerns Staphylococcus aureus. Briefly: microbe, parasite or virus in culture. Particulars: ATCC 25923, 24 h.
The test system of experiment [7] is Klebsiella pneumoniae. Kind of experiment: Antibacterial activity against Klebsiella pneumoniae ATCC 700603 after 24 hrs by geometric microdilution method. The experiment is classed as functional. Particulars: ATCC 700603, 24 h.
For experiment [8], the system named is Staphylococcus aureus. Briefly: Antibacterial activity against Staphylococcus aureus expressing aminoglycoside-6'-N-acetyltransferase/2''-O-phosphoryltransferase after 24 hrs by geometric microdilution method. The experiment is classed as functional. In a few lines:
as §1

The test system of experiment [9] is Acinetobacter lwoffii. Kind of experiment: Antibacterial activity against Acinetobacter lwoffii AI.88-483 expressing APH3'-6A after 24 hrs by geometric microdilution method. The experiment is classed as functional. Particulars: AI.88-483, 24 h.
The test system of experiment [10] is Escherichia coli. Briefly: Antibacterial activity against Escherichia coli L58058.1 expressing ANT2''-1A after 24 hrs by geometric microdilution method. The note with it: L58058.1, 24 h. The experiment is classed as functional.
The test system of experiment [11] is Acinetobacter lwoffii. Briefly: Antibacterial activity against Acinetobacter lwoffii ATCC 17925 after 24 hrs by geometric microdilution method. The experiment is classed as functional. Particulars: ATCC 17925, 24 h.
The test system of experiment [12] is Staphylococcus aureus. Briefly: Antibacterial activity against fluoroquinolone-resistant Staphylococcus aureus 1199B expressing NorA efflux pump after 24 hrs by geometric microdilution method. The experiment is classed as functional. In a few lines:
as §1

The subject of experiment [13] is Staphylococcus aureus. Kind of experiment: Antibacterial activity against 14- and 15-membered macrolide-resistant Staphylococcus aureus expressing MsrA efflux pump after 24 hrs by geometric microdilution method. The experiment is classed as functional. In a few lines: as §1
Experiment [14] has as its system Escherichia coli. Briefly: Antibacterial activity against Escherichia coli PAZ505H8101 expressing AAC6'-1B after 24 hrs by geometric microdilution method. The experiment is classed as functional. The note with it: PAZ505H8101, 24 h.
Experiment [15] relates to Pseudomonas aeruginosa. Briefly: Antibacterial activity against Pseudomonas aeruginosa F03 expressing AAC6'-2A after 24 hrs by geometric microdilution method. The experiment is classed as functional. The note with it: F03, 24 h.
The test system of experiment [16] is Staphylococcus aureus. Kind of experiment: Antibacterial activity against Staphylococcus aureus expressing aminoglycoside-3'-O-phosphoryltransferase after 24 hrs by geometric microdilution method. The experiment is classed as functional. The essentials: as §1
The subject of experiment [17] is Staphylococcus aureus. Kind of experiment: Antibacterial activity against healthcare-acquired methicillin-resistant Staphylococcus aureus ATCC 33592 after 24 hrs by geometric microdilution method. The experiment is classed as functional. Particulars: ATCC 33592, 24 h. In a few lines:
as §1

For `NC[C@H]1O[C@H](O[C@H]2[C@H](O)[C@@H](OCc3cccc4ccccc34)[C@H](N)C[C@@H]2N)[C@H](N)[C@@H](OCc2cccc3ccccc23)[C@@H]1O`, the MIC in [1] is 16 µg/mL (≈ 26.5 µM); in [2], 32 µg/mL (≈ 53.1 µM); in experiment [3] it was 32 µg/mL (≈ 53.1 µM); in experiment [4] it was 8 µg/mL (≈ 13.3 µM); in experiment [5], greater than 128 µg/mL; in [6] it was 8 µg/mL (≈ 13.3 µM). The MIC in experiment [7] is greater than 128 µg/mL; in experiment [8], 32 µg/mL (≈ 53.1 µM); in experiment [9], greater than 128 µg/mL; in experiment [10], 32 µg/mL (≈ 53.1 µM); in experiment [11], 16 µg/mL (≈ 26.5 µM); in [12], 16 µg/mL (≈ 26.5 µM). The MIC is 16 µg/mL (≈ 26.5 µM) in experiment [13]; 16 µg/mL (≈ 26.5 µM) in experiment [14]; 64 µg/mL (≈ 106 µM) in [15]; 8 µg/mL (≈ 13.3 µM) in experiment [16]; 8 µg/mL (≈ 13.3 µM) in experiment [17].

Consider `NC[C@H]1O[C@H](O[C@H]2[C@H](O)[C@@H](OCc3ccc4ccccc4c3)[C@H](N)C[C@@H]2N)[C@H](N)[C@@H](OCc2ccc3ccccc3c2)[C@@H]1O`, for which the MIC in [1] was 8 µg/mL (≈ 13.3 µM); in experiment [2], 128 µg/mL (≈ 212 µM); in [3] it was 64 µg/mL (≈ 106 µM); in experiment [4], 16 µg/mL (≈ 26.5 µM); in experiment [5], greater than 128 µg/mL; in [6], 8 µg/mL (≈ 13.3 µM). Besides, the MIC is no less than 128 µg/mL in experiment [7]; 8 µg/mL (≈ 13.3 µM) in experiment [8]; greater than 128 µg/mL in experiment [9]; 64 µg/mL (≈ 106 µM) in experiment [10]; 64 µg/mL (≈ 106 µM) in [11]; 8 µg/mL (≈ 13.3 µM) in experiment [12]. For the same compound, the MIC in experiment [13] worked out at 8 µg/mL (≈ 13.3 µM); in [14], 64 µg/mL (≈ 106 µM); in [15], 128 µg/mL (≈ 212 µM); in [16], 4 µg/mL (≈ 6.64 µM); in experiment [17] it was 16 µg/mL (≈ 26.5 µM).

Regarding `CCCCCCO[C@@H]1[C@@H](N)[C@@H](O[C@H]2[C@H](O)[C@@H](OCCCCCC)[C@H](N)C[C@@H]2N)O[C@H](CN)[C@H]1O`, the MIC is greater than 128 µg/mL in experiment [1]; greater than 128 µg/mL in experiment [2]; 128 µg/mL (≈ 261 µM) in experiment [3]; 128 µg/mL (≈ 261 µM) in experiment [4]; greater than 128 µg/mL in experiment [5]; 128 µg/mL (≈ 261 µM) in experiment [6]. Besides, the MIC in experiment [7] is greater than 128 µg/mL; in [8], greater than 128 µg/mL; in [9], greater than 128 µg/mL; in [10], 128 µg/mL (≈ 261 µM); in [11], greater than 128 µg/mL; in [12], 128 µg/mL (≈ 261 µM). The MIC in experiment [13] was 128 µg/mL (≈ 261 µM); in [14] it was 128 µg/mL (≈ 261 µM); in [15] it was greater than 128 µg/mL; in [16], greater than 128 µg/mL; in [17], 128 µg/mL (≈ 261 µM).

As to `NC[C@H]1O[C@H](O[C@H]2[C@H](O)[C@@H](O)[C@H](N)C[C@@H]2N)[C@H](N)[C@@H](O)[C@@H]1O` [NEAMINE], the MIC in experiment [1] was greater than 128 µg/mL; in [2] it was greater than 128 µg/mL; in [3], 32 µg/mL (≈ 99.3 µM); in [4], no less than 128 µg/mL; in experiment [5], greater than 128 µg/mL; in experiment [6], 32 µg/mL (≈ 99.3 µM). Further, the MIC was 32 µg/mL (≈ 99.3 µM) in experiment [7]; 16 µg/mL (≈ 49.6 µM) in [8]; greater than 128 µg/mL in experiment [9]; 32 µg/mL (≈ 99.3 µM) in experiment [10]; 2 µg/mL (≈ 6.2 µM) in experiment [11]; 32 µg/mL (≈ 99.3 µM) in experiment [12]. Besides, the MIC in experiment [13] was 16 µg/mL (≈ 49.6 µM); in [14], greater than 128 µg/mL; in [15] it was greater than 128 µg/mL; in experiment [16], greater than 128 µg/mL; in [17], greater than 128 µg/mL.

Consider `N[C@H]1[C@@H](O[C@H]2[C@H](O)[C@@H](OCc3ccc4ccccc4c3)[C@H](N)C[C@@H]2N)O[C@H](CO)[C@@H](OCc2ccc3ccccc3c2)[C@@H]1OCc1ccc2ccccc2c1`, for which the MIC came to 8 µg/mL (≈ 10.8 µM) in experiment [1]; 32 µg/mL (≈ 43 µM) in experiment [2]; 64 µg/mL (≈ 86 µM) in [3]; 128 µg/mL (≈ 172 µM) in [4]; 32 µg/mL (≈ 43 µM) in [5]; 2 µg/mL (≈ 2.69 µM) in experiment [6]. The MIC in experiment [7] was 32 µg/mL (≈ 43 µM); in experiment [8] it was 16 µg/mL (≈ 21.5 µM); in [9] it was greater than 128 µg/mL; in [10], 32 µg/mL (≈ 43 µM); in experiment [11], 1 µg/mL (≈ 1.34 µM); in experiment [12], 16 µg/mL (≈ 21.5 µM). The MIC in [13] was 32 µg/mL (≈ 43 µM); in experiment [14], 16 µg/mL (≈ 21.5 µM); in experiment [15] it was 32 µg/mL (≈ 43 µM); in experiment [16] it was 4 µg/mL (≈ 5.38 µM); in [17], 64 µg/mL (≈ 86 µM).
